Experiment [1] addresses ALK tyrosine kinase receptor (Homo sapiens, UniProt Q9UM73). Kind of experiment: Inhibition of ALK at 1 uM.
Experiment [2] concerns the target Serine/threonine-protein kinase PAK 5 (Homo sapiens) (UniProt Q9P286). Kind of experiment: Inhibition of PAK7 at 1 uM.
Experiment [3] concerns the target cAMP-dependent protein kinase catalytic subunit alpha (Homo sapiens) (UniProt P17612). Kind of experiment: Inhibition of PKAC-alpha at 1 uM.
Experiment [4] addresses Macrophage colony-stimulating factor 1 receptor (Homo sapiens) (UniProt P07333). Kind of experiment: Inhibition of CSF1R at 1 uM. The procedure, abridged:
(§1)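 Single-concentration screen using Ambit Bioscience KINOMEscan technology across a panel of 250–400 kinases. Per-kinase inhibition from this screen was summarized as S(90), the fraction of kinases inhibited by more than 90%.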

The target in experiment [5] is Leukocyte tyrosine kinase receptor (Homo sapiens) (UniProt P29376). In words: Inhibition of LTK at 1 uM. The essentials: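 Single-concentration screen on the Ambit KINOMEscan platform, run against a panel of 250–400 kinases. Per-kinase inhibition was also summarized as S(90), the fraction of kinases inhibited by more than 90%.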
Sequence of Leukocyte tyrosine kinase receptor (Homo sapiens) (P29376 whole entry): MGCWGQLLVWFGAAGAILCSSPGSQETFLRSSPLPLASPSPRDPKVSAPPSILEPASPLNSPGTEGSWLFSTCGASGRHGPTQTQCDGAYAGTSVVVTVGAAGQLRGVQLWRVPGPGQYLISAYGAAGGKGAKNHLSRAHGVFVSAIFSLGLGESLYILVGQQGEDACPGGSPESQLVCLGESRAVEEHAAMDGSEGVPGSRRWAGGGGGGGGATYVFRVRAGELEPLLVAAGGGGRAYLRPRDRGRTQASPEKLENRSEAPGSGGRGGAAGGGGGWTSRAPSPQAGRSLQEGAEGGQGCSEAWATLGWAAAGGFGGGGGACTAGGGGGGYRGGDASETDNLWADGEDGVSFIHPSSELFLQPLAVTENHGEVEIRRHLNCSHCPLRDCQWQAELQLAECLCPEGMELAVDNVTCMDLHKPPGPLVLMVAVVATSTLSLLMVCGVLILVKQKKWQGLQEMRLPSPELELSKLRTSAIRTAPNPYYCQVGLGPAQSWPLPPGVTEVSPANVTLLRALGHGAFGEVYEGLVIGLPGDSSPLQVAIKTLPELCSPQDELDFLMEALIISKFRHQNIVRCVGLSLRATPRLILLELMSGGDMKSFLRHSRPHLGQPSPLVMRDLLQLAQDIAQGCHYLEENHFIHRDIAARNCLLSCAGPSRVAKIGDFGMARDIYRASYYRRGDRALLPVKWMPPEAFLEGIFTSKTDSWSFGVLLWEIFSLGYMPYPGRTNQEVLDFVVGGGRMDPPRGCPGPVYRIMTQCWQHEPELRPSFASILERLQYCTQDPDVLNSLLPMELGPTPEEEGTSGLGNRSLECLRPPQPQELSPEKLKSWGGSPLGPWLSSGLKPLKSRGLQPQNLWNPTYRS
Experiment [6] concerns the target T1, cGMP-dependent protein kinase 2 (Homo sapiens) (UniProt Q13237).
T1 sequence (whole entry): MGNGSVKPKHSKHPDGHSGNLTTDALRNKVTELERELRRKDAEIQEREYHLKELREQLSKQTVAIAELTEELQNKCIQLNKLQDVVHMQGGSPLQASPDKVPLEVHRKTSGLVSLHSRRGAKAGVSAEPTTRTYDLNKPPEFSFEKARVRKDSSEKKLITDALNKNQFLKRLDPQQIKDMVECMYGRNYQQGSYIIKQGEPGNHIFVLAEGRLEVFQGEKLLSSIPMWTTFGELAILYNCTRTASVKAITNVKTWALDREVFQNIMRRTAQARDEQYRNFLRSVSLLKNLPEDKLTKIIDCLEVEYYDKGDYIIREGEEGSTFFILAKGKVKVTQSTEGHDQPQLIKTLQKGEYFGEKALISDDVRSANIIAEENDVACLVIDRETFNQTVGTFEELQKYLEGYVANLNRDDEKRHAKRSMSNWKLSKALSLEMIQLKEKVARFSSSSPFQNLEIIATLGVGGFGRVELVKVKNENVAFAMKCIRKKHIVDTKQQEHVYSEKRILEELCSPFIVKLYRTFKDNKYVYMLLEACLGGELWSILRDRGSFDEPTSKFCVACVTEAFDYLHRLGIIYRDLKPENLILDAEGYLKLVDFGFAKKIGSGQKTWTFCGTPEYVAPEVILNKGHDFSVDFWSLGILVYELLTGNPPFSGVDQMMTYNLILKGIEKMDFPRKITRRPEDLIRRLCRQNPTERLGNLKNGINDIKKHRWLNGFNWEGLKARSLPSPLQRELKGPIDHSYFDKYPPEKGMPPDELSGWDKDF
In words: Inhibition of PRKG2 at 1 uM.

Experiment [7] deals with T2, Tyrosine-protein kinase receptor TYRO3 (Homo sapiens) (UniProt Q06418).
T2 sequence (whole entry): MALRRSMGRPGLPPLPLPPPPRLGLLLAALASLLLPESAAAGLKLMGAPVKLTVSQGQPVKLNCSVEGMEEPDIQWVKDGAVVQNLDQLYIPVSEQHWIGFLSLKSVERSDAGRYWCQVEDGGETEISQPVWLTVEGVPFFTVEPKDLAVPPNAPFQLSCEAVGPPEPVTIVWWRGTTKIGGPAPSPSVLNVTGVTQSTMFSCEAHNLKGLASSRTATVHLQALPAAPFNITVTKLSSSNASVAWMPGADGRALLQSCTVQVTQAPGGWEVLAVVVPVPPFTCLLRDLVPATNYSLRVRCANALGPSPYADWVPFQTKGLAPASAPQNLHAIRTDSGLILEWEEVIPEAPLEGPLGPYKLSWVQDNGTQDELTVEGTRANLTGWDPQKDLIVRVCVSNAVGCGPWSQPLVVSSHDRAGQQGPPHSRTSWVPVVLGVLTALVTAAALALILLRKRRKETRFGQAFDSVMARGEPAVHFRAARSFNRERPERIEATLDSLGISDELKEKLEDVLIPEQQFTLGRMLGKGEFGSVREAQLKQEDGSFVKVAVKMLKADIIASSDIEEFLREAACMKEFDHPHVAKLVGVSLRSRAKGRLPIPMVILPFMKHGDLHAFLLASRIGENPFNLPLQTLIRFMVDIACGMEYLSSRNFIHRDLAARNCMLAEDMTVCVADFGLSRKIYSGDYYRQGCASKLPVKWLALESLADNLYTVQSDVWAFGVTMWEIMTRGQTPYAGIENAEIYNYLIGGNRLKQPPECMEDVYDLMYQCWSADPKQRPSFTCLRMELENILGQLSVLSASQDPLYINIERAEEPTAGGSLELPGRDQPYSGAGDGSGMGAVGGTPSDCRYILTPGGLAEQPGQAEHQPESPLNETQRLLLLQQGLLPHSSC
Kind of experiment: Inhibition of TYRO3 at 1 uM.

In experiment [8] the test system is Epidermal growth factor receptor (Homo sapiens), P00533 [L861Q]. Kind of experiment: Inhibition of EGFR L861Q mutant at 1 uM. It is filed as protein assay. The essentials: as §1
Sequence of Epidermal growth factor receptor (Homo sapiens), P00533 [L861Q] (P00533 whole entry L861Q): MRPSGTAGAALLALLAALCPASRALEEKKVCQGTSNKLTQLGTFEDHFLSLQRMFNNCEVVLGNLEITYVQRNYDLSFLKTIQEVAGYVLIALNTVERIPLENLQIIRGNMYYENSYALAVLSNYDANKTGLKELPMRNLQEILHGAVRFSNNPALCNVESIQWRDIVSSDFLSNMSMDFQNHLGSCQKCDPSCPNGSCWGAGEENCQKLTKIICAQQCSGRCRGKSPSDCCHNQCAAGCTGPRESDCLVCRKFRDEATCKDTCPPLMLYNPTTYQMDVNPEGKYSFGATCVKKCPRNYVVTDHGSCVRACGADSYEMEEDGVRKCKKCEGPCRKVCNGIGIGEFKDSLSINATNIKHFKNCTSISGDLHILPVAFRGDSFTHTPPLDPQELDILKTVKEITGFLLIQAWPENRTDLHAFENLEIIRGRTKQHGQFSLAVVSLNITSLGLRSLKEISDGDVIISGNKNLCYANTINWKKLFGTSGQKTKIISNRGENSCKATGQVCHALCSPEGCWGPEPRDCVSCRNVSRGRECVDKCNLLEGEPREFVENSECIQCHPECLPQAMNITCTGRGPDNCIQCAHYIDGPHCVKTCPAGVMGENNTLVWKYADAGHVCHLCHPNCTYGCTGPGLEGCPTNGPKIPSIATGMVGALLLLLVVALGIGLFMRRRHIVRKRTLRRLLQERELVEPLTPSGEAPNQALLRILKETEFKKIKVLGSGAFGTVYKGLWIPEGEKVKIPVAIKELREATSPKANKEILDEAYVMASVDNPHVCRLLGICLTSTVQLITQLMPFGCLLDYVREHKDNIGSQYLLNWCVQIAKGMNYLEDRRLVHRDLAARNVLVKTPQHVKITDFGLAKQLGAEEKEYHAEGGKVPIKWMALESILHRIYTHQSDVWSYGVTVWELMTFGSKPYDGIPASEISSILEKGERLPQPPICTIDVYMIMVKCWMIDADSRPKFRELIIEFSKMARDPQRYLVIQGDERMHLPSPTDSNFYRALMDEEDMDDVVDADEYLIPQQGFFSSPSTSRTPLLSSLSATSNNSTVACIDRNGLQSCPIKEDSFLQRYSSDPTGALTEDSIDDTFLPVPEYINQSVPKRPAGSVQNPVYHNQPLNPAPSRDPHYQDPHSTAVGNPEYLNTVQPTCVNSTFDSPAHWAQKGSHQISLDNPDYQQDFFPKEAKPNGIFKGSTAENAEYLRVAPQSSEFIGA
In experiment [9] the target is T3, Serine/threonine-protein kinase MAK (Homo sapiens) (UniProt P20794).
T3 sequence (whole entry): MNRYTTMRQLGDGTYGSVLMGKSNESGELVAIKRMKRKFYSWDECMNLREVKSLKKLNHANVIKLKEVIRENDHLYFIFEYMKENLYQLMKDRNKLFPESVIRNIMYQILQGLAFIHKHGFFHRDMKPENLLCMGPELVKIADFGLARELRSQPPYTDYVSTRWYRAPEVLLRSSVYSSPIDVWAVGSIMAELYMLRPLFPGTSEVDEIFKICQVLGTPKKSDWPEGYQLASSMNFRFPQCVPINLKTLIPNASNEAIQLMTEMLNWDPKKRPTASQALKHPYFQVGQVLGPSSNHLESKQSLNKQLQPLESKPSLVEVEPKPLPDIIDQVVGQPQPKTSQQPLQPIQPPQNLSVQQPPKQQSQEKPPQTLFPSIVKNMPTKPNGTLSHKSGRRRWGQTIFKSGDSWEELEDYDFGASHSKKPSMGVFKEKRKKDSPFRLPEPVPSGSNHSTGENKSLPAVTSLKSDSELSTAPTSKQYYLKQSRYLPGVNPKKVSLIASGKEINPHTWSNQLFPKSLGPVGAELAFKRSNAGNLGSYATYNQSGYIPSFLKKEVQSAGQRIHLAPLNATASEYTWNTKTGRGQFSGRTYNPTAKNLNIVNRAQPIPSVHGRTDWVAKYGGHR
Kind of experiment: Inhibition of MAK at 1 uM.

Experiment [10] deals with Serine/threonine-protein kinase N1 (Homo sapiens) (UniProt Q16512). Kind of experiment: Inhibition of PKN1 at 1 uM.
Sequence of Serine/threonine-protein kinase N1 (Homo sapiens) (Q16512 2-942 limits assumed): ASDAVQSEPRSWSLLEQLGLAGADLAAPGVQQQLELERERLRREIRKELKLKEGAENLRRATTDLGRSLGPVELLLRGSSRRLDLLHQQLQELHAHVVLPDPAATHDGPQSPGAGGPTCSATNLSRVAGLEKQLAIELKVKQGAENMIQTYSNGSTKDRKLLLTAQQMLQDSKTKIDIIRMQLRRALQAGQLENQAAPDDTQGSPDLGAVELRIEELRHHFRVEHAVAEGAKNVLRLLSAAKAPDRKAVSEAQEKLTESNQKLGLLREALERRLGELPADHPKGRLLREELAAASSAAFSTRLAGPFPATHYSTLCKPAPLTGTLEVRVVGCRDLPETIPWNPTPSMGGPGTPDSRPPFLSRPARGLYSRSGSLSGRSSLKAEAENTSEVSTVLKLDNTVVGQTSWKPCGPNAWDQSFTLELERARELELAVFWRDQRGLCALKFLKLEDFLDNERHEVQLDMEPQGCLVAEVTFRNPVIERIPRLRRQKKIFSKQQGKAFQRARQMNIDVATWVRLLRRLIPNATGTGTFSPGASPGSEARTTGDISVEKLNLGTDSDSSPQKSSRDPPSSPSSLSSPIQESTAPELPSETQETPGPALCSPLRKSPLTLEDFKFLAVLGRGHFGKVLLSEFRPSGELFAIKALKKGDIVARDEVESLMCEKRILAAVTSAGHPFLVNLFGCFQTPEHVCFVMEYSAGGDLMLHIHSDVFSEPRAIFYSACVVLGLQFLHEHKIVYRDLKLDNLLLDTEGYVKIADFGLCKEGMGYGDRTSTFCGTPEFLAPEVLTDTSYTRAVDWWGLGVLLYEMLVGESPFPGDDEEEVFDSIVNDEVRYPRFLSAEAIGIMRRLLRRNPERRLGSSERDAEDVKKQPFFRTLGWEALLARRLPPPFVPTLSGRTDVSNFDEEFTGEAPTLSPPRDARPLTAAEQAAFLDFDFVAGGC
Experiment [11] has as its target Dual specificity tyrosine-phosphorylation-regulated kinase 1A (Homo sapiens) (UniProt Q13627). In words: Inhibition of DYRK1A at 1 uM.
The target of experiment [12] is Serine/threonine-protein kinase 25 (Homo sapiens) (UniProt O00506). Kind of experiment: Inhibition of YSK1 at 1 uM.
Sequence of Serine/threonine-protein kinase 25 (Homo sapiens) (O00506 whole entry, looked up): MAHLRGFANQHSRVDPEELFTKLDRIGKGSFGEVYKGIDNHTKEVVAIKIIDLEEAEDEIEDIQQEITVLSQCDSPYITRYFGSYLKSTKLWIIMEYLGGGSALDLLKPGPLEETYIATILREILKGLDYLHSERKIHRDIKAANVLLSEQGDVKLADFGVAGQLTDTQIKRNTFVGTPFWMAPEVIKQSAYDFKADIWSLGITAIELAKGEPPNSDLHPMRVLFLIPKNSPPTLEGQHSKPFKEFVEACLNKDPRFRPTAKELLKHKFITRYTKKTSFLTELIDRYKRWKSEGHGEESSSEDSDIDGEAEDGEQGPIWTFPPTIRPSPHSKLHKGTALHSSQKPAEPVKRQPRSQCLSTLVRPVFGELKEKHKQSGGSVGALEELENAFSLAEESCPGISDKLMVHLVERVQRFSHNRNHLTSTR

The term inhibition denotes how much of the control response was suppressed. A higher inhibition goes with a strong effect.

Sequence of Macrophage colony-stimulating factor 1 receptor (Homo sapiens) (P07333 whole entry): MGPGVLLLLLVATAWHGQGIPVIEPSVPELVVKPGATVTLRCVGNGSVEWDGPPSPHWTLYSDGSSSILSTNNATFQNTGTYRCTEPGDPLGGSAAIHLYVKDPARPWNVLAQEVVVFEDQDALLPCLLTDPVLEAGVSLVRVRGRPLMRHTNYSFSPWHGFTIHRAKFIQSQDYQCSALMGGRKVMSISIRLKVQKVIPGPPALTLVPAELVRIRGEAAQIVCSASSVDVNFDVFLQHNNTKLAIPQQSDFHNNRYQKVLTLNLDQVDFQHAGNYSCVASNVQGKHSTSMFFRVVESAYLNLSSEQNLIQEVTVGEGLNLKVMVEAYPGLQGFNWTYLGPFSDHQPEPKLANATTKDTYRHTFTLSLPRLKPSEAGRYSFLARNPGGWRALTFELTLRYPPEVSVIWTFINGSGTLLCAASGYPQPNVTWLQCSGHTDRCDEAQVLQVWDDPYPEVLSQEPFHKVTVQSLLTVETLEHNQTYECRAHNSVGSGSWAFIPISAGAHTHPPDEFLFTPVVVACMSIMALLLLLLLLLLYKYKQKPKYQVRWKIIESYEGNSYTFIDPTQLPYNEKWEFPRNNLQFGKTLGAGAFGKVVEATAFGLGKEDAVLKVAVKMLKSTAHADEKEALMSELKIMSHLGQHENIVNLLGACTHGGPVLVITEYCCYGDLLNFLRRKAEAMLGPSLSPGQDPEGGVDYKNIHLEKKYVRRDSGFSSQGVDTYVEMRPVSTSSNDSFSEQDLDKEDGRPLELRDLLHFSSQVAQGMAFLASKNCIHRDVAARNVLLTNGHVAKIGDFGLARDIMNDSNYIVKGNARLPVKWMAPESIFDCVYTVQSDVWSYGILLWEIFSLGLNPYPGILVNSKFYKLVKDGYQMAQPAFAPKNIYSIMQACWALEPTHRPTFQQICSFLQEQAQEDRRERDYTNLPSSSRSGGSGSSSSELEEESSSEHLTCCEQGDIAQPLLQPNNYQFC

Regarding `O=C(c1ccc(-c2cnc3c(c2)N(Cc2cc(Cl)ccc2C(F)(F)F)CCN3)cc1)N1CCCCC1`, the inhibition in experiment [1] is less than 50%; in experiment [2] it was less than 50%; in [3], less than 50%; in experiment [4], less than 50%; in [5], 89.3%; in experiment [6], less than 50%. Also, the inhibition in experiment [7] and in experiment [8] was less than 50% each time.
For the compound `CN1CCN(c2ccc(-c3cnc4c(c3)N(Cc3c(F)ccc(F)c3Cl)CCN4)cn2)CC1`, the inhibition in experiment [9] is less than 50%; in [1] it was 97%; in [10] it was less than 50%; in experiment [2] it was less than 50%; in experiment [4], 96%; in experiment [5], 97%. Further, the inhibition in [6], in experiment [7], in experiment [8], in experiment [11] and in experiment [12] was less than 50% in each case.
Turning to `COC1CCN(C(=O)c2ccc(-c3cnc4c(c3)N(Cc3cc(Cl)ccc3C(F)(F)F)CCN4)cc2)CC1`, the inhibition in [1] was 85.6%; in experiment [2] it was less than 50%; in [3], less than 50%; in experiment [4], 74.2%; in experiment [5], 95.5%; in [6], less than 50%. Further, the inhibition in experiment [7] and in experiment [8] was less than 50% in each case.
For the compound `O=C(O)c1ccc(-c2cnc3c(c2)N(Cc2cc(Cl)ccc2C(F)(F)F)CCN3)cc1`, the inhibition was less than 50% in experiment [1]; less than 50% in experiment [2]; less than 50% in experiment [3]; less than 50% in [4]; 92.7% in experiment [5]; less than 50% in experiment [6]. The inhibition in experiment [7] and in experiment [8] was less than 50% in each case.
As to `FC(F)(F)c1ccc(Cl)cc1CN1CCNc2ncc(-c3ccnc(N4CCNCC4)c3)cc21`, the inhibition in experiment [9] was less than 50%; in experiment [1], 99%; in [10], 82%; in [2], less than 50%; in experiment [3], less than 50%; in [4] it was 99%. Further, the inhibition was 100% in experiment [5]; less than 50% in experiment [6]; less than 50% in [7]; less than 50% in experiment [8]; less than 50% in [11]; less than 50% in experiment [12].
With `CN1CCN(c2ccc(-c3cnc4c(c3)N(Cc3cc(Cl)ccc3Cl)CCN4)cn2)CC1`, the inhibition in [9] is less than 50%; in experiment [1] it was 98%; in experiment [10] it was less than 50%; in experiment [2], less than 50%; in [3] it was less than 50%; in [4], 88%. Moreover, the inhibition in experiment [5] was 97%; in experiment [6] it was less than 50%; in experiment [7], less than 50%; in experiment [8], less than 50%; in experiment [11] it was less than 50%; in experiment [12] it was less than 50%.
Turning to `O=C(c1ccc(-c2cnc3c(c2)N(Cc2cc(Cl)ccc2C(F)(F)F)CCN3)cc1)N1CCC(N2CCCC2)CC1`, the inhibition in experiment [1] is 83.4%; in experiment [2], less than 50%; in [3], less than 50%; in experiment [4], 96.6%; in experiment [5] it was 80.7%; in experiment [6], less than 50%. For the same compound, the inhibition in experiment [7] and in experiment [8] was less than 50% each time.
For `CN1CCN(c2ccc(-c3cnc4c(c3)N(Cc3cc(Cl)ccc3C(F)(F)F)CCN4)cn2)CC1`, the inhibition is less than 50% in [9]; 98% in experiment [1]; less than 50% in [10]; less than 50% in experiment [2]; 88% in experiment [4]; 99% in experiment [5]. Besides, the inhibition in experiment [6], in experiment [7], in experiment [8], in experiment [11] and in [12] was less than 50% throughout.
For `CC(=O)N1CCN(c2cc(-c3cnc4c(c3)N(Cc3cc(Cl)ccc3C(F)(F)F)CCN4)ccn2)CC1`, the inhibition in experiment [9] is less than 50%; in [1], 98%; in experiment [10] it was less than 50%; in experiment [2] it was less than 50%; in experiment [3], less than 50%; in experiment [4], 93%. Further, the inhibition in experiment [5] is 99%; in experiment [6], less than 50%; in [7] it was less than 50%; in experiment [8], less than 50%; in experiment [11], less than 50%; in experiment [12], less than 50%.
With `CN1CCN(c2ccc(-c3cnc4c(c3)N(Cc3cc(F)ccc3F)CCN4)cn2)CC1`, the inhibition in [9] was less than 50%; in experiment [1], 96.7%; in experiment [10] it was less than 50%; in [2] it was less than 50%; in [3], less than 50%; in experiment [4] it was less than 50%. The inhibition in [5] was 96.8%; in experiment [6], less than 50%; in [7], less than 50%; in [8], less than 50%; in experiment [11], less than 50%; in experiment [12] it was less than 50%.

(Values after ChEMBL document CHEMBL1165965, “Synthesis and structure-activity relationships of 1,2,3,4-tetrahydropyrido[2,3-b]pyrazines as potent and selective inhibitors of the anaplastic lymphoma kinase” (Bioorg Med Chem, 2010).)
